HIF activator: HIF pathway transcriptional activators, primary screen, cell-based, U2OS HRE-luciferase, luminescence; actives 0.32% (n = 300,000); activation, % at 7.5 µM (by protocol); U2OS HRE-luciferase reporter; normalized: DMSO 0%, desferrioxamine 100%;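 active = mean activation of at least 10% of the iron chelator positive control signal, with at least half of replicates also reaching 10%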
V-ATPase pH: regulators of yeast V-ATPase proton pumping, primary screen, pHLuorin cytosolic pH fluorescence. actives 0.37% (n = 350,000). S. cerevisiae. response, % at 10 µM. AID 504577, 2011; in the data active = response mostly above about 7.3%, no sharp cut-off; inactive = mostly below about 5.4%; also: actives read high
T cruzi repl: inhibitors of intracellular T. cruzi growth, primary screen, luminescence, NIH3T3 host cells | T. cruzi beta-gal in NIH3T3, 90 h | inhibition, % (no concentration beside the values) | actives 1.4% (n = 300,000) | AID 1885, 2009;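 active = mean inhibition across valid replicates above about 55%, limit read from the data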;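 also: signal also drops with host cell toxicity which is not excluded here; higher percent means less beta-gal luminescence so fewer parasites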
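compound dosing = single 50 nL compound addition per well in DMSO | material = NIH/3T3 host cells with β-galactosidase reporter T. cruzi | input = 5,000 host fibroblasts per well | timing = ≥90 h infection period, 3 h prior cell attachment | read-out basis = percent inhibition of parasite-derived β-gal signal | detection = GalScreen β-gal luminescence, detergent lysis, 60 min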
AI-2 QS modul: Vibrio harveyi AI-2 quorum sensing modulators, primary screen, JMH597 strain, luminescence/OD600 ratio. Vibrio harveyi JMH597 AI-2 luminescence/OD600 ratio, 9 h; stronger effect = lower value; strain lacks LuxN and CqsS sensors; 0 = neutral-control median. activity change, % at 7.5 µM. actives 0.4% (n = 300,000); in the data active = activity change below about -75%, passing the limit was not always enough;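 also: luminescence divided by OD600 gain over 9 h not by final OD600 alone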
CR mimetic SO: reduction of superoxide in aged yeast, primary screen, HTS | S. cerevisiae aged cells, superoxide DHE fluorescence; stronger effect = lower value | actives 0.18% (n = 330,000) | superoxide response (% of plate mean), % at 10 µM;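 active = superoxide response under a set limit, about three screen SD below normal, cut at about 65% in these data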;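 also: yeast aged for seven days with compound at 30 °C before DHE staining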
NRP1-CendR mod: modulators of CendR peptide binding to NRP-1, primary screen, biochemical, fluorescence polarization, uHTS. Neuropilin-1 (Homo sapiens), O14786. actives 0.85% (n = 360,000). inhibition, % at 25 µM. FAM-RPARPAR peptide binding to NRP-1;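 active = inhibition or corrected inhibition above about 18%, plus a signal ratio from 0.5 to 1.5, limit read from the data, passing the limit was not always enough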
Target sequence (O14786 whole entry, looked up): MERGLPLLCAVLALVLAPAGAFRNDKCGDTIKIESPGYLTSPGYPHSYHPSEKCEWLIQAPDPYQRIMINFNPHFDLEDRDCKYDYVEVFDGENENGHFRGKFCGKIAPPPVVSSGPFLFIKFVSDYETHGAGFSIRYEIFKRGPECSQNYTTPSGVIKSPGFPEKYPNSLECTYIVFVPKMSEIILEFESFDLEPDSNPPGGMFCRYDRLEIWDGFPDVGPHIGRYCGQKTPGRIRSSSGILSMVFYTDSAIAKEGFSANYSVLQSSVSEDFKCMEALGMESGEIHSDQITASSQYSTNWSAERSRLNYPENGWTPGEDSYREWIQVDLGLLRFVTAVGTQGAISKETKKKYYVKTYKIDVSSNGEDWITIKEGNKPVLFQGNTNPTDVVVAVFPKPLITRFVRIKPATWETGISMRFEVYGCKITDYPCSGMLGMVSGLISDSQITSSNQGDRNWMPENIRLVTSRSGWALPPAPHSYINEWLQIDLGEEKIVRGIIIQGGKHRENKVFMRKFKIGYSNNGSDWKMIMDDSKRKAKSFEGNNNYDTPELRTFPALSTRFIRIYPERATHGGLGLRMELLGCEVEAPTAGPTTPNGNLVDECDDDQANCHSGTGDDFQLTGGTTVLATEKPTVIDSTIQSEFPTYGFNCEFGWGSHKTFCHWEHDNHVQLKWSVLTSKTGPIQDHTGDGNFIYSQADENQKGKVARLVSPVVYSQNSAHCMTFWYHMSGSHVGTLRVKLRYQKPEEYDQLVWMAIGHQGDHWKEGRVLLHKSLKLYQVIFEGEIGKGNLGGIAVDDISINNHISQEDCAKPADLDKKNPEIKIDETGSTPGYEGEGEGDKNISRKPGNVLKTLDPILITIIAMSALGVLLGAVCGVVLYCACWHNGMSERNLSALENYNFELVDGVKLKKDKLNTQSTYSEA
Hits are given with their value; - = inactive; . = no result shown. Only some compounds are listed: those with a hit (about 3% of all), similar ones and a draw of the others.

SMILES	HIF activator	V-ATPase pH	T cruzi repl	AI-2 QS modul	CR mimetic SO	NRP1-CendR mod
CCOc1ccccc1Nc1nnc(C)c(=O)[nH]1	-	15	-	-	-	-
C=CCNC(=O)C1CC(=O)N(c2ccc(OCC(=O)NCc3ccccc3)cc2)C1 (stereo unspecified)	-	-	-	-	-	26
O=C(CN1CCN(S(=O)(=O)c2ccccc2)CC1)Nc1ccccc1C(=O)NC1CC1	.	-	.	.	-	-
Cc1ccc(C(C)(c2ccc(N)cc2)c2ccc(N)cc2)cc1	-	-	-	-	-	-
Cc1ccccc1NC(=O)COc1coc(CN2CCCc3ccccc32)cc1=O	-	-	-	-	-	-
COc1cc(C(=O)Oc2ccc(Br)cc2C(=S)N2CCOCC2)cc(OC)c1OC	-	-	-	-	-	-
COc1ccc(NS(=O)(=O)c2ccc(C)c(C(=O)N(C)CCc3ccc(OC)c(OC)c3)c2)cc1	-	-	-	-	-	-
COc1ccc(-c2csc(NC(=O)C3CCN(c4ncnc5sc(C)c(C)c45)CC3)n2)cc1OC	-	-	57	-	-	-
COC(=O)c1ccc(/C=N/NC(=O)CCSc2nc3ccccc3s2)cc1	-	.	-	-	-	.
Cc1nn(C(C)C)c(C)c1CN1CCC(C(=O)Nc2cccc(-c3cccc(F)c3)c2)CC1	-	-	55.3	-	-	-
FC(F)(F)c1cccc(N2CCN(C(=S)NC3CCCCC3)CC2)c1	-	-	-	-	-	-
C=CCn1c(O)c(N=NC(=S)Nc2cccc(C)c2)c2ccccc21	-	-	58.5	-	-	-
O=[N+]([O-])c1cccc(C(=Nc2ccccc2)NO)c1	-	-	-	-	-	-
COc1cccc(C(=O)N/N=C(/CCC(=O)O)c2ccccc2)c1	-	-	-	-	-	-
CC(C)CNC(=O)NC(=O)COc1ncnc2sccc12	-	-	-	-	-	-
CCN(CC)c1ccc(NC(=O)CSC(=O)c2ccccc2)cc1	.	-	.	.	-	-
O=[N+]([O-])c1ccc(S(=O)(=O)c2cccc(C(F)(F)F)c2)nc1	-	-	66	-	-	-
CNCCCOc1ccc(Cl)cc1C(C)(C)C	-	-	55	-	-	-
O=C(Cc1ccccc1)Nc1cccc(N2C(=O)C=CC2=O)c1	-	-	-	-88	-	-
CCOC(=O)C1=C(CC)Nc2ccccc2N=C1NC(=O)c1cc(C)on1	.	-	.	.	-	-
O=C(COc1c(Br)cc(Br)cc1Br)N/N=C/c1ccco1	.	-	.	-	-	-
COc1ccccc1OCC(=O)NN1Cc2ccccc2C1=N	-	-	-	-	-	-
CCOc1ccc(-n2c(C)cc(/C=N/N(C)C)c2C)cc1	-	-	56	-	-	-
CCOc1ccccc1C(=S)NC1CCCCC1	-	-	-	.	-	-
O=C(N/N=C(\c1ccccc1)c1cccnc1)c1cc(O)ccc1O	-	.	65.3	-	-	.
SMILES	HIF activator	V-ATPase pH	T cruzi repl	AI-2 QS modul	CR mimetic SO	NRP1-CendR mod
O=[N+]([O-])c1ccc(OCCCCCN2CCOCC2)cc1	-	-	-	-	-	-
c1ccc(CCc2nc(-c3ccccc3)no2)cc1	-	-	-	-93.8	-	-
Oc1c(CN2CCOCC2)cc(CN2CCOCC2)cc1CN1CCOCC1	.	-	.	.	.	29
COc1ccc(CNC(=O)[C@@H]2CC=C[C@@H]3CCN(Cc4ccc(Cl)c(Cl)c4)C(=O)[C@@H]32)cc1	-	-	-	-	-	30
COc1ccccc1NS(=O)(=O)c1cc(NC(=O)c2ccc3c(c2)OCCO3)ccc1C	-	-	-	-	-	30
O=NN(CCc1ccncc1)c1ccc(OCc2ccccc2)cc1	-	-	72	-	-	-
O=C(N/N=C\c1cccc(F)c1)c1ccc(Cn2cc(Br)c([N+](=O)[O-])n2)o1	-	-	68.0	-	-	-
O=C(O)c1ccc2c(c1)CC(c1ccccc1)OC2=O (stereo unspecified)	-	-	-	-	-	-
CCCCCCSc1ccc(-c2nc3ccc(Cl)cn3c2NC2CCCCC2)cc1	.	-	.	.	-	-
Cc1cc(=O)oc2cc(OCC3CC(c4ccc(Br)cc4)=NO3)ccc12 (stereo unspecified)	-	-	-	.	-	-
CCOc1ccc(OCCOCCN2CCc3ccccc3C2)cc1	-	-	77	-	-	-
COc1ccc2ccccc2c1/C=N/n1cnnc1	-	-	-	-	-	-
CCn1c(C)nnc1SCC(=O)NC1CCCCCC1	-	-	-	-	-	27
C/C(=N\NC(=O)c1cc(-c2cccnc2)nc2ccccc12)c1ccc(O)cc1O	35.5	-	-	-	-	-
O=C(Cc1ccccc1)Nn1c(-c2ccccc2F)nc2ccccc2c1=O	-	-	-	-	-	-
CCOC(=O)Cc1cnc(NC(=O)NC(C(=O)OCC)(c2ccccc2)C(F)(F)F)s1 (stereo unspecified)	-	-	-	-	-	37
CCCCNc1ccc(C(CC(N)=O)NC(=O)c2cc(C)cc(C)c2)cc1[N+](=O)[O-] (stereo unspecified)	-	-	-	-	-	-
O=C(COC(=O)c1ccccc1O)Nc1ccc2ccccc2c1	.	-	.	.	-	-
CC1=C(C(=O)OC2CCCCC2)C(c2cccnc2)n2nnnc2N1 (stereo unspecified)	-	-	59	-	-	-
CCCCNC(=S)N=Nc1c(O)n(Cc2ccccc2)c2ccccc12	-	-	-	-	-	-
Cc1ccc(NC(=O)CSc2nc3ccccc3c(=O)n2CCCN2CCCCC2)cc1Cl	-	-	56.5	-	-	-
Cc1ccc(-c2cc(C(=O)NCCc3ccc(S(N)(=O)=O)cc3)c3ccccc3n2)cc1	-	-	-	-	-	-
